An excerpt weighted towards active compounds, which were near 4.8% of everything screened.
CSC inhib – cancer stem cell inhibition | 1.1% of 300,000 active | AID 2717 | inhibition, % at 7.5 µM | cancer stem cell-like cells viability, luminescence; in the data active means inhibition above about 75%; inconclusive means no clear call, values can overlap the other calls; tested in HMLE shEcad cells
Efflux pump mplx – antifungal efflux pump inhibition, Nile Red retention | AID 485275 | 0.44% of 330,000 active | S. cerevisiae Candida pump triplex | inhibition, % at 10 µM;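 active means plate passing quality check with inhibition over a set limit, or well fluorescence over plate mean plus 4 SD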;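 further: Nile Red retained in pooled yeast measured as flow cytometry median fluorescence; 0% = buffer negative control and 100% = Enniatin B positive control; higher means more Nile Red kept so more efflux inhibition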
WT yeast gro inh – growth inhibition of WT yeast, mitochondrial fusion screen; mitochondrial fusion phenotypic screen, WT strain; inhibition, % at 10 µM; 2.1% of 190,000 active; AID 1362; in the data active means inhibition above about 58%; tested in S. cerevisiae
T cruzi repl – T. cruzi replication inhibition; T. cruzi beta-gal in NIH3T3, luminescence, 90 h; inhibition, % (test concentration not listed); 1.4% of 300,000 active; AID 1885;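 active means mean inhibition across valid replicates above about 55%, limit read from the data; inconclusive means mean below that limit but half or more replicates reach it; inactive means mean below it, under half of replicates reach it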;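 further: signal also drops with host cell toxicity which is not excluded here; 0% = plate median of DMSO wells and 100% = zero luminescence signal; higher percent means less beta-gal luminescence so fewer parasites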
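Assay system: NIH/3T3 host cells with β-galactosidase reporter T. cruzi; input: 5,000 host fibroblasts per well; compound: single 50 nL compound addition per well in DMSO; timing: ≥90 h infection period, 3 h prior cell attachment; measured by: GalScreen β-gal luminescence, detergent lysis, 60 min; evaluation: percent inhibition of parasite-derived β-gal signal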
Beta apoptosis – beta cell apoptosis inhibition | 0.8% of 300,000 active | AID 435005 | protection from apoptosis, % (no concentration beside the values) | INS-1E cytokine-induced death, ATP luminescence, 48 h; percent of positive-control rescue, neutral wells zero;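 active means Every replicate reaches about 75%, or at least half do and their mean reaches it too, limit read from the data; inconclusive means At least half of replicates reach the limit but their mean does not; inactive means Under half of replicates reach the limit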;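 further: 0% = cytokine-treated negative control wells and 100% = positive control rescue; higher means more ATP so stronger rescue from cytokine killing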
SUMO Mot1 rescue – SUMOylation pathway inhibition by Mot1-301 growth rescue. S. cerevisiae Mot1-301 growth rescue, ATP luminescence, 38.5C; percent above DMSO median, 100 means doubled. growth rescue, % at 18.8 µM. 1% of 320,000 active;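 active means every valid replicate shows activation above 250% relative to neutral control wells; inactive means the rest, any valid replicate at or below 250%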;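 further: OY570 slx delta 5 strain wells were the positive control but not used for scaling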
Active calls of the source: *.

CCCCNc1cnn(-c2ccccc2)c(=O)c1Cl was read as CSC inhib 5.7, Efflux pump mplx 0.5, WT yeast gro inh -14.5, T cruzi repl 0.8, Beta apoptosis -1.2 and SUMO Mot1 rescue 224.0.
For CCOC(=O)[C@H]1[C@H]2COc3ccccc3[C@@H]2N2C(=O)c3c(C)cc(C)cc3NC(=O)[C@@]12C the results were CSC inhib 19.2, Beta apoptosis 11.5 and SUMO Mot1 rescue -11.9.
For COc1ccc(C(=O)COc2ccc(F)cc2)c(O)c1C the results were CSC inhib 14.3, Efflux pump mplx 0.3, WT yeast gro inh -11.4, T cruzi repl 1.7, Beta apoptosis -1.7 and SUMO Mot1 rescue 12.6.
Screening O=C(Nc1ccc2c(c1)OCO2)c1ccccc1SCC(=O)N1CCCC1 returned CSC inhib -16.5, Efflux pump mplx 0.5, WT yeast gro inh 65.0*, T cruzi repl -0.8, Beta apoptosis -3.4 and SUMO Mot1 rescue 174.8.
For Nc1cc(-c2ccc(Br)cc2)nn1S(=O)(=O)c1ccccc1 the results were CSC inhib -16.6, Efflux pump mplx 0.3, WT yeast gro inh -6.9, T cruzi repl 9.0, Beta apoptosis -2.4 and SUMO Mot1 rescue -5.7.
`CCCCCOc1ccc(CSc2n[nH]c(C)n2)cc1` gave CSC inhib 14.0, Efflux pump mplx 0.0, WT yeast gro inh 79.8*, T cruzi repl 36.2 and SUMO Mot1 rescue -6.6.
For COCc1cc(C)nc(SCC(=O)Nc2ccccc2C)c1C#N the results were CSC inhib 3.8, Efflux pump mplx 0.0, WT yeast gro inh -61.8, T cruzi repl -2.9, Beta apoptosis -8.3 and SUMO Mot1 rescue 3.2.
Cc1cc(C)nc(-n2nc(C)cc2Nc2ccccc2)n1 was read as CSC inhib 16.2, Efflux pump mplx -0.4, WT yeast gro inh 72.4*, T cruzi repl 7.0, Beta apoptosis 84.6* and SUMO Mot1 rescue -2.1.
Screening Cc1ccc(NC(=O)c2cc(S(=O)(=O)NCCC3=CCCCC3)ccc2F)cc1 returned Efflux pump mplx 0.0, WT yeast gro inh 55.3, T cruzi repl -9.1, Beta apoptosis 105.3* and SUMO Mot1 rescue 9.7.
For CCCCCCCNC1=CC(=O)CC(c2ccccc2)C1 (stereo unspecified) the results were CSC inhib 45.2, Efflux pump mplx 0.1, WT yeast gro inh 20.7, T cruzi repl 18.7, Beta apoptosis 91.1* and SUMO Mot1 rescue 91.3.
Screening Cc1ccc2c(c1)c(C1=c3ccccc3=NC1=O)c(O)n2C returned CSC inhib 71.6, Efflux pump mplx 0.1, T cruzi repl 13.3, Beta apoptosis -2.9 and SUMO Mot1 rescue 21.2.
Screening Cc1cc(N/N=C/c2ccccc2Br)nc2ccccc12 returned CSC inhib -1.3, Efflux pump mplx 0.1, WT yeast gro inh 70.1*, T cruzi repl inconclusive, Beta apoptosis -0.1 and SUMO Mot1 rescue -3.6.
Screening Fc1ccc(N2CCN(c3ncnc4c3nnn4Cc3ccccc3Cl)CC2)cc1 returned CSC inhib 62.0, Efflux pump mplx 0.0, WT yeast gro inh 53.0, T cruzi repl 62.9*, Beta apoptosis 16.2 and SUMO Mot1 rescue -1.9.
Clc1ccc(/C=C/c2nc3ccccc3[nH]2)cc1 was read as CSC inhib 76.0*, Efflux pump mplx -0.4, WT yeast gro inh 17.1, T cruzi repl 33.0, Beta apoptosis 31.0 and SUMO Mot1 rescue 92.0.
For CCc1ccc(OCc2n[nH]c(=S)n2C(C)CCCC(C)C)cc1 (stereo unspecified) the results were CSC inhib 118.3*, Efflux pump mplx 0.0, WT yeast gro inh 59.9*, T cruzi repl 19.1, Beta apoptosis 10.5 and SUMO Mot1 rescue -13.8.
Screening CSc1ccc(/C=C(\NC(=O)c2ccco2)C(=O)N2CCCCC2)cc1 returned CSC inhib -8.7, Efflux pump mplx 0.0, T cruzi repl 24.9, Beta apoptosis -0.7 and SUMO Mot1 rescue 5.9.
`CCN(CCCc1ccccc1)CCCc1ccccc1` gave Efflux pump mplx 0.0, WT yeast gro inh 19.6, T cruzi repl 35.9 and SUMO Mot1 rescue 0.3.
Screening COc1ccc(N2CCN(C(=O)COC(=O)CCOc3ccc(C(C)(C)C)cc3)CC2)cc1 returned CSC inhib -6.1, Efflux pump mplx -0.1, T cruzi repl -0.3, Beta apoptosis 1.7 and SUMO Mot1 rescue -21.0.
For CC(C)(C)C(=O)Nc1ccnc(-c2cccnc2)n1 the results were WT yeast gro inh 73.3*.
Screening CCN(C(=O)COC(=O)CCc1c[nH]c2ccccc12)c1c(N)n(Cc2ccccc2)c(=O)[nH]c1=O returned Efflux pump mplx -0.2, T cruzi repl -11.0, Beta apoptosis -0.2 and SUMO Mot1 rescue 19.1.
For CC(C)COC(=O)c1ccc2c(c1O)C(=O)c1ccccc1C2=O the results were CSC inhib 21.1, Efflux pump mplx -0.1, WT yeast gro inh 43.6, T cruzi repl -17.3, Beta apoptosis 85.2* and SUMO Mot1 rescue 11.5.
COCCN(CCOC)C(=O)c1cc2sc3ccccc3c2s1 was read as CSC inhib -6.0, Efflux pump mplx 0.0, WT yeast gro inh 7.3, T cruzi repl 16.1, Beta apoptosis 1.7 and SUMO Mot1 rescue 184.7.
`COc1ccc(Oc2c(-c3ccc(O)cc3O)n[nH]c2C)cc1` gave CSC inhib -6.2, Efflux pump mplx 0.0, WT yeast gro inh -10.5, T cruzi repl -5.4, Beta apoptosis -4.6 and SUMO Mot1 rescue 132.0.
Screening CCn1c(=N)n(CC(=O)C23CC4CC(CC(C4)C2)C3)c2ccccc21 returned Efflux pump mplx 0.1, WT yeast gro inh 89.6*, T cruzi repl 57.6*, Beta apoptosis 2.7 and SUMO Mot1 rescue 162.9.
O=C(NCCS(=O)(=O)N1CCc2ccccc2C1)c1ccccc1 was read as CSC inhib 1.1, Efflux pump mplx 0.4, T cruzi repl 1.2, Beta apoptosis -4.2 and SUMO Mot1 rescue -3.1.
CCCc1ccc(Oc2cn[nH]c2-c2ccc(O)c(C)c2O)cc1 was read as CSC inhib 123.5*, Efflux pump mplx -0.2, WT yeast gro inh 82.7*, T cruzi repl 45.1 and SUMO Mot1 rescue 110.5.
For CCC(C(=O)NCCN1CCOCC1)n1c2ccccc2c2nc(=O)cc(C)n21 (stereo unspecified) the results were CSC inhib -17.7, Efflux pump mplx 0.1, T cruzi repl 15.3, Beta apoptosis 2.3 and SUMO Mot1 rescue -7.2.

Bioassay records: PubChem, several laboratories
